# aDG glyco act – increases alpha dystroglycan glycosylation; Pro5-aDG cells, alpha-DG glycosylation AlphaScreen (IIH6); 0% Pro5, 100% B10-LARGE cell signal; activation, % at 10 µM; 0.22% of 360,000 active; AID 624168;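 active means activation of at least 8% versus controls, or a plate z-score of at least 8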;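 further: Pro5 are CHO cells carrying HIG-tagged alpha-DG that lacks glycosylation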
# MPTP block – blocks calcium-induced mitochondrial swelling | inhibition, % at 10 µM | isolated mouse mitochondria, Ca2+ swelling absorbance, 30 min | 1.4% of 360,000 active;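 active means inhibition of 50% or more, scaled per plate between neutral and stimulator controls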
# CHOP inh – blocks CHOP induction under ER stress. 3.8% of 220,000 active. AID 2732. inhibition, % at 10 µM. CHO-K1 CHOP-promoter luciferase, tunicamycin-induced, 15-18 h;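 active means compounds that reduced the stress-induced luciferase reporter signal by more than about 70% of percent inhibition, limit read from the data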
# CHOP UPR activ – apoptotic UPR (CHOP) activation. CHO-CHOP luciferase reporter, luminescence; percent of tunicamycin response over DMSO baseline. activation, % at 10 µM. 0.34% of 330,000 active. AID 449763;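 active means at 10 µM dose, activation of 40% or more, normalized to positive control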
#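 Test system: CHO CHOP reporter cells. Input: 500 CHO-CHOP cells per well. Medium: F12 with 10% FBS. Technique: luciferase luminescence. Measure: percent activation relative to tunicamycin control. Dosing: 10 µM compound, 0.5% DMSO. Timing: 16-18 h cell attachment, then 6 h compound exposure, 37 °C.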
# NR3A LBD binder – NR3A (human) ligand-binding domain modulation | 2.5% of 340,000 active | Tm shift relative to glycine control, % at 25 µM | AID 1259313 | NR3A LBD differential scanning fluorimetry, Tm shift; 0% = protein alone, 100% = glycine-bound protein;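 active means melting temperature shift of at least 10% of the positive control shift, at one fixed dose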
# UPR XBP1 act – adaptive UPR (XBP1) activation; CHO-XBP1 luciferase reporter, IRE1-XBP1 UPR activation, luminescence; percent of tunicamycin response, DMSO as zero; 0.33% of 330,000 active; activation, % at 20 µM;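 active means versus positive control, 20 µM dose yields 30% or more activation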
#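 Material: CHO cell line with stable XBP1 luciferase reporter; schedule: 16-18 h cell attachment at 37 °C, then 6 h compound exposure; signal: glow luminescence from Steady-Glo reagent; medium: serum-containing F12 medium, 10% FBS; benchmarks: tunicamycin 10 µg/mL and vehicle-only wells; read-out: percent activation relative to tunicamycin reference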
# Rh123 counter – membrane potential counter-screen of mitochondrial pore inhibitors; isolated mitochondria, Rhodamine 123 fluorescence; inhibition, % at 10 µM; 78% of 5,000 active; shares compounds with MPTP block; AID 624504; in the data active means inhibition above about 22%
# MPTP abs DR – dose response confirmation of mitochondrial permeability transition pore inhibitors; isolated mitochondria swelling, absorbance; shares compounds with MPTP block; AID 651561; 58% of 780 active; IC50, µM; in the data active means IC50 below about 20 µM
# MPTP cs DR – MPTP inhibitor counter-screen activity, dose response | shares compounds with MPTP block | isolated mitochondria counterscreen, fluorescence read-out | IC50, µM | 49% of 780 active | AID 651564; in the data active means IC50 below about 80 µM
# A number is an active result; i = inactive; nt = no result given; + = active, no number. An excerpt weighted towards active compounds, which were near 5.6% of everything screened.
SMILES,aDG glyco act,MPTP block,CHOP inh,CHOP UPR activ,NR3A LBD binder,UPR XBP1 act,Rh123 counter,others
CCN(c1ccccc1)S(=O)(=O)c1cc(NC(=O)Nc2ccccc2C#N)ccc1Cl,i,96,i,i,i,i,95,
CCOC(=O)c1ccc(NC(=O)CCc2nc(-c3ccc(Cl)cc3)no2)cc1,i,97,73,i,i,i,81,
CNc1ncnc2c1ncn2[C@H]1C[C@H](OP(=O)(O)O)[C@@H](COP(=O)(O)O)O1,nt,nt,i,nt,nt,nt,nt,
Oc1ccc(Br)cc1/C=N/n1cnc2ccccc21,i,74,74,i,i,i,67,
CSCCC1NC(=S)N(Cc2ccccc2)C1=O (stereo unspecified),i,i,nt,i,i,i,nt,
CC(C)C(NC(=O)c1c(F)cccc1F)C(=O)OCN1C(=O)c2ccccc2C1=O (stereo unspecified),i,i,nt,i,i,i,nt,
O=C(Nc1ccccc1)Nc1ccc(S(=O)(=O)N2CCCCC2)cc1,i,98.6,i,i,21.8,i,88.7,
O=C(Nc1ccc(F)c(F)c1)NC1CCCCC1,i,53,i,i,i,i,89,
Cc1c(C(=O)NC2CCN(Cc3ccccc3)C2)oc2c(Cl)cccc12 (stereo unspecified),i,63.4,nt,i,i,i,i,MPTP abs DR=i;MPTP cs DR=i
O=C(N/N=C\c1c(O)ccc2ccccc12)c1ccc(S(=O)(=O)N2CCCCC2)cc1,i,95.1,i,i,i,i,70.2,
O=[N+]([O-])c1ccc(Sc2n[nH]c(-c3ccc(Cl)cc3Cl)n2)nc1,i,90,i,i,i,i,i,MPTP abs DR=20;MPTP cs DR=5.8
CCOc1ccccc1CNS(=O)(=O)c1ccc(-c2cnc(C3CC3)o2)cc1,i,51,nt,i,i,i,84,
COc1ccc2no[n+]([O-])c2c1,nt,nt,i,i,nt,i,nt,
Cc1nnc(NC(=O)CSc2ccc(-c3ccccn3)nn2)s1,nt,nt,i,i,nt,i,nt,
CCOC(=O)C(CC)c1cc2n(c(=O)c1C#N)CCC21OCCO1 (stereo unspecified),i,i,nt,nt,nt,nt,nt,
COc1ccc(OC)c(NC(=O)CSc2ncnc3c2cnn3-c2ccccc2Cl)c1,i,84,80,i,i,i,82,
CC(c1ccco1)N(C(=O)Nc1ccc(Cl)cc1)c1ccccn1 (stereo unspecified),i,85.4,i,i,10.5,i,98.3,
COc1ccc(-c2nc3ccccc3[nH]2)cc1,i,i,nt,i,i,i,nt,
Cc1cc(C)cc(-n2ncc3c2CCCC3NC(=O)CCN2Cc3ccccc3C2=O)c1 (stereo unspecified),i,i,nt,i,i,i,nt,
CCN1CCN(CCNC(=O)c2ccc3nc(-c4cccc(C)c4)c(-c4cccc(C)c4)nc3c2)CC1,i,96,nt,i,i,i,i,
O=C(Nc1cccc(C(F)(F)F)c1)NC1CCCCC1,i,93,87,i,i,i,119,
Cc1onc(-c2ccccc2)c1CNC(=O)Nc1ccc(F)cc1F,i,i,i,i,i,i,nt,
O=S(=O)(c1ccc(Cl)c(NC(=S)N/N=C/c2ccc(O)cc2)c1)N1CCOCC1,i,i,i,i,i,i,nt,
CC1(c2ccc(OC(F)F)cc2)NC(=O)N(CC(=O)Nc2cccc(S(N)(=O)=O)c2)C1=O (stereo unspecified),i,i,i,i,i,i,nt,
Cc1cc(SCC(=O)N/N=C/c2ccc(O)cc2O)nc2ccccc12,i,68,nt,i,26,i,71,
SMILES,aDG glyco act,MPTP block,CHOP inh,CHOP UPR activ,NR3A LBD binder,UPR XBP1 act,Rh123 counter,others
CCOC(=O)N1CCC(N(CCN(C)C)C(=S)Nc2ccc(Oc3ccccc3)cc2)CC1,i,i,i,i,i,i,nt,
COc1cc(C(=O)NCCOc2cc(C)ccc2C(C)C)cc(OC)c1OC,i,57,nt,i,i,i,64,
Cc1cc([N+](=O)[O-])ccc1NC(=O)Nc1ccc(F)cc1F,i,97.5,i,i,i,i,78.5,
O=C(NNC(=O)c1ccncc1)Nc1ccc([N+](=O)[O-])cc1,i,82,i,i,i,i,92,
[2H]C([2H])(CCOS(N)(=O)=O)c1ccccc1,i,i,nt,i,i,i,nt,
CCN(CC)c1c([N+](=O)[O-])c(=O)n(C)c2ccccc12,i,i,i,i,i,i,nt,
COC(=O)c1ccc(Cl)c(NC(=O)NC23CC4CC(CC(C4)C2)C3)c1,i,94,i,i,i,i,83,
COc1ccc(OC)c(C(=O)COC(=O)c2cc(C)oc2C)c1,i,60,i,i,i,i,i,MPTP abs DR=10;MPTP cs DR=i
C=CC[C@@H](CC(=O)N[C@@H](CO)Cc1ccccc1)C(=O)N[C@H](C)COC(=O)[C@@H](CC=C)Cc1ccc(F)cc1,i,i,nt,i,i,i,nt,
CC1CCc2sc(C(=O)NCc3ccc(F)cc3)cc2C1 (stereo unspecified),i,58,i,i,i,i,62,
CCOC(=O)N1CCN(C(=O)c2cc(Cl)c(Cl)cc2C(=O)O)CC1,i,54.8,i,i,i,i,i,MPTP abs DR=i;MPTP cs DR=i
O=C(Nc1cccc(Cl)c1)Nc1nc(-c2ccccc2)cs1,i,94,i,i,31,i,83,
O=C(Nc1ccc(Cl)cc1)Nc1nc(-c2ccccc2)cs1,i,94,i,i,11,i,92,
CN(c1ccccc1)S(=O)(=O)c1cccc(NC(=O)c2ccncc2)c1,i,96,i,i,i,i,69,
Cn1c(=O)n(C)c2cc(N3CCOCC3)c(NC(=O)c3cccc(Cl)c3)cc21,i,i,nt,i,i,i,nt,
CCC/C(=N/NC(=O)c1cccc(Cl)c1)c1ccccc1,i,i,i,i,i,i,nt,
CCOC(=O)N1CCN(CCC(=O)c2ccc(Cl)cc2)CC1,i,103,i,i,i,i,i,MPTP abs DR=i;MPTP cs DR=i
Cc1cc(-c2ccccc2)n[nH]1,i,i,i,i,i,i,nt,
Cc1ccc(/C=[N+](/C)[O-])cc1,i,i,i,i,i,i,nt,
